# An excerpt weighted towards active compounds, which were near 1.1% of everything screened.
# TNAP act hi DEA: TNAP activators at high phosphate acceptor level, primary screen, biochemical, luminescence, uHTS | Alkaline phosphatase, tissue-nonspecific isozyme (Homo sapiens), P05186 | purified TNAP, CDP-star luminescence, 1 M DEA, 30 min; hits give high values; 0 = EDTA background, 1 = DMSO-only activity | activation factor at 20 µM | 200,000 tested, under 10 active | AID 1136, 2008;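 active = activation factor at least 2 at 20 µM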
#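 Measured by: Luminescent substrate turnover signal | Test system: Human TNAP | Input: TNAP 1/800 final | Dosing: 20 µM single point | Schedule: 30 min, room temperature | Controls: EDTA wells as negative control, DMSO wells as positive control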
# TNAP inh hi DEA: human TNAP enzyme inhibitors, primary screen, biochemical, luminescent, high phosphate acceptor level, uHTS. Alkaline phosphatase, tissue-nonspecific isozyme (Homo sapiens), P05186. purified TNAP, CDP-star luminescence, 1 M DEA. inhibition, % at 20 µM. 0.03% of 200,000 active;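 active = over 50% inhibition of tissue-nonspecific alkaline phosphatase at 20 µM in the single-dose screen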
# TNAP inh noacc: human TNAP enzyme inhibitors, primary screen, biochemical, luminescent, no phosphate acceptor, uHTS | Alkaline phosphatase, tissue-nonspecific isozyme (Homo sapiens), P05186 | purified TNAP, CDP-star luminescence, 30 min | inhibition, % at 20 µM | 0.26% of 200,000 active | AID 1012, 2008;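 active = tissue-nonspecific alkaline phosphatase inhibition above about 50% at 20 µM in the single-dose screen, limit read from the data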
# S1P3 antag-1: S1P3 receptor antagonists, primary screen, cell-based | Sphingosine 1-phosphate receptor 3 (Homo sapiens), Q99500 | CHO S1P3 NFAT-BLA reporter, FRET fluorescence, antagonist mode | inhibition, % at 4.98 µM | 0.27% of 170,000 active;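 active = inhibition above the plate cutoff, the mean inhibition of test wells on that plate plus 3 SD, cut at about 28% in these data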;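 note: cells challenged with S1P at its EC80 of 0.8 µM; blue over green emission ratio from cleaved BLA substrate after 4 h stimulation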
# S1P4 antag: S1P4 receptor antagonists, primary screen, cell-based; inhibition, % at 4.98 µM; 0.26% of 220,000 active; S1P4-expressing cells, antagonist mode, reporter read-out; AID 1510, 2009; in the data active = inhibition above about 29%
# S1P4 agonist: S1P4 receptor agonists, primary screen, cell-based | Sphingosine 1-phosphate receptor 4 (Homo sapiens), O95977 | S1P4-expressing cell line, agonist reporter assay | activation, % at 4.98 µM | 0.35% of 220,000 active | AID 1509, 2009; in the data active = activation above about 11%
# S1P3 antag-2: S1P3 receptor antagonists, retest, confirmation, cell-based. shares compounds with S1P3 antag-1. CHO S1P3 NFAT-BLA reporter, FRET, antagonist mode. inhibition, % at 4.98 µM. 30% of 240 active;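 active = inhibition above the hit threshold that was computed for the earlier primary screen, cut at about 30% in these data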
# S1P4 agonist cf: S1P4 receptor agonists, retest, confirmation, cell-based, high throughput. AID 1523, 2009. 7% of 740 active. activation, % at 4.98 µM. S1P4 agonist cell-based reporter assay. shares compounds with S1P4 agonist; in the data active = activation above about 12%
# S1P1 ag: S1P1 receptor agonists, human, counter-screen for S1P4 agonist project, cell-based. shares compounds with S1P4 agonist. S1P1 agonist cell-based assay, activation. activation, % at 4.98 µM. 4% of 740 active. AID 1563, 2009; in the data active = activation above about 21%
# Target sequence (P21453 whole entry, looked up): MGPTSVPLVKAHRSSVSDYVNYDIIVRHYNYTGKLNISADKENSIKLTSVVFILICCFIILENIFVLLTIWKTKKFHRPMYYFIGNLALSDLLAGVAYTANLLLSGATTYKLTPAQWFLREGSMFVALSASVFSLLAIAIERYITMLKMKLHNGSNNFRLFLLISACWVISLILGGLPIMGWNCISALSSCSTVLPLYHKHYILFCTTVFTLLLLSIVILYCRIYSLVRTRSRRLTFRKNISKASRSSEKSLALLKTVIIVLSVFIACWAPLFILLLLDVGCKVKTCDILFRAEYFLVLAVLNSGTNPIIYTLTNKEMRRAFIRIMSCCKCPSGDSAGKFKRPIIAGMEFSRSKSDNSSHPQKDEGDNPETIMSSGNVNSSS
# S1P4 antag conf: S1P4 receptor antagonists, human, confirmation, cell-based; 71% of 520 active; shares compounds with S1P4 antag; S1P4-expressing cell line, antagonist mode, reporter read-out; inhibition, % at 4.98 µM; in the data active = inhibition above about 30%
# S1P1 antag: S1P1 receptor antagonists, human, counter-screen for S1P4 antagonist project, cell-based | shares compounds with S1P4 antag | cell-based S1P1 antagonist counterscreen, inhibition | inhibition, % at 4.98 µM | 37% of 520 active; in the data active = inhibition above about 40%;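 note: receptor stimulated with S1P near its EC80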
# A number is an active result; 0 = inactive; - = no result given; ! = not confirmed by another sample.
SMILES,TNAP act hi DEA,TNAP inh hi DEA,TNAP inh noacc,S1P3 antag-1,S1P4 antag,S1P4 agonist,S1P3 antag-2,others
CS(=O)(=O)N1CCSC1c1ccc(Br)cc1 (configuration not stated),-,-,-,0,0,0,-,
CC(C)(C)NC(=S)N/N=C\c1ccc(-c2ccc([N+](=O)[O-])cc2)o1,-,-,-,70,45,0,73,S1P4 antag conf=83;S1P1 antag=134
C/C(CC(=O)Nc1ccc(Cl)cc1Cl)=N\NC(=O)C(=O)N1CCCC1,0,0,0,0,0,0,-,
O=C(Nc1cccc(S(=O)(=O)Nc2ccc(Cl)cc2)c1)c1ccc(Cl)nc1,0,0,0,0,0,0,-,
S=C(Nc1ccc(Br)cc1Cl)NN1CCOCC1,0,0,0,0,0,0,-,
O=C1S/C(=C/c2ccccc2)C(=O)N1CC(O)Cn1c2ccccc2c2ccccc21 (configuration not stated),0,0,0,40,0,0,0,
COc1nc(Cl)cn(-c2ccc(C)cc2)c1=O,0,0,0,0,0,0,-,
CNc1nc2cc([N+](=O)[O-])c([N+](=O)[O-])cc2nc1NC,0,0,0,54,0,0,34,
Cc1cc(C)nc(SCC(=O)Nc2ccnc3ccccc23)n1,0,0,0,30,0,0,0,
Cc1cccc(C2(c3cccc(C)c3)CC2C(=O)Nc2ccc([N+](=O)[O-])cc2O)c1 (configuration not stated),0,0,0,76,0,0,73,
CCCOc1ccc(C2C(C(=O)OC)=CN(CCOC)C=C2C(=O)OC)cc1,0,0,0,0,0,12,-,S1P4 agonist cf=0;S1P1 ag=0
S=c1[nH]ccn1-c1ccccc1Cl,-,-,-,73!,0,0,0,
O=C(O)CSc1nnc(-c2cccc(S(=O)(=O)N3CCOCC3)c2)n1-c1cccc(Cl)c1,-,-,-,0,0,15,-,S1P4 agonist cf=0;S1P1 ag=0
O=C(O)c1ccc(-c2ccc(/C=N/Nc3ccc([N+](=O)[O-])cc3)o2)cc1,-,-,-,29,0,0,0,
CCCCNc1ccc2c3c(cccc13)C(=O)N(CCCC)C2=O,-,-,-,47,45,0,59,S1P4 antag conf=67;S1P1 antag=98
CN1C(=O)c2ccc(NC(=O)CCS(=O)(=O)c3ccccc3)cc2C1=O,0,0,0,0,0,0,-,
Cn1ccnc1C(=O)c1ccc(Cl)c(S(=O)(=O)N2CCOCC2)c1,-,-,-,0,0,0,-,
COc1ccc(NS(=O)(=O)c2ccc(N3CC(O)=C(c4ccccc4)C3=N)cc2)cc1,-,-,-,0,0,0,-,
Cc1ccc(OCC(=O)NCCc2c[nH]c3ccccc23)cc1,0,0,0,0,0,0,-,
N/C(=N\OCc1ccc([N+](=O)[O-])cc1)c1ccncc1,0,0,0,0,0,0,-,
Cc1ccc(S(=O)(=O)NCCc2nnc3ccc(SCC(=O)Nc4nc5ccccc5s4)nn23)cc1,0,0,0,28,0,0,0,
O=C(N/N=C/c1ccc(-c2ccc([N+](=O)[O-])cc2)o1)[C@H]1C[C@@H]1c1ccccc1,-,-,-,45,0,0,63,
O=P(O)(O)c1ccccc1OCc1ccccc1,0,0,0,0,0,0,-,
O=S(=O)(c1cccs1)N1CCC(CO)(Cc2cccc(F)c2)CC1,0,0,0,0,0,0,-,
N#C/C(=C/c1ccncc1)c1nc2ccccc2c(=O)[nH]1,-,-,-,0,0,0,-,
SMILES,TNAP act hi DEA,TNAP inh hi DEA,TNAP inh noacc,S1P3 antag-1,S1P4 antag,S1P4 agonist,S1P3 antag-2,others
CCCCC(=O)Nc1cccc2c1C(=O)N(c1ccccc1)C2=O,0,0,0,0,0,0,-,
CCCc1nc2c(=O)n(C)c(=O)nc-2n(C)n1,0,0,0,72,54,0,107,S1P4 antag conf=89;S1P1 antag=56
COc1ccc(CCNc2ncnc3sccc23)cc1OC,0,0,0,49,0,0,0,
CC(Oc1ccc2c(=O)c(-c3ccc(Cl)cc3)c(C(F)(F)F)oc2c1)C(=O)O (configuration not stated),-,-,-,0,0,0,-,
COC(=O)c1scc2c(=O)cc(C(F)(F)F)[nH]c12,-,-,-,32,35,0,0,S1P4 antag conf=69;S1P1 antag=51
COc1cc(Cc2ccc(N)c(OC)c2)ccc1N,0,0,0,0,0,0,-,
CCc1cccc(CC)c1NC(=O)COC(=O)C1(C)CC1(Cl)Cl (configuration not stated),0,0,0,0,0,0,-,
CC(C)(C)c1cc(C(=O)Nc2ccc(F)cc2)n(Cc2ccc(F)cc2)n1,-,-,-,30,0,0,0,
COc1cnc(-c2ccccn2)nc1Oc1ccc(F)cc1F,0,0,0,29,0,0,0,
COC(=O)C(C)(C)ONC(=O)Nc1ccc(Br)cc1,0,0,0,0,0,0,-,
CCNc1nc(N2CCCC2)nc(N2CCCC2)n1,0,0,0,0,0,0,-,
COc1cnc(-c2ccccn2)nc1NC(C)C,0,0,0,29,0,0,0,
CC1(C)CC(=O)C(N=Nc2cccnc2)=C(O)C1,-,-,-,0,0,0,-,
Nc1c(C(=O)NCc2cccnc2)sc(=S)n1-c1ccccc1,0,0,0,0,0,0,-,
CC(C)(C)c1nnc(NC(=S)Nc2ccccc2)s1,0,0,0,0,0,0,-,
Cc1nn(C)c(C)c1CN(Cc1nc(CCC(C)C)no1)C(C)C,0,0,0,32,0,0,0,
Cc1cccc(Nc2sc(C(=O)c3cc4cc(Cl)ccc4o3)c(N)c2C#N)c1,-,-,-,28,0,0,0,
COc1ccc(NS(=O)(=O)c2cccc(NC(=O)c3ccc(Cl)nc3)c2)cc1,0,0,0,33,0,0,0,
